The subject of one series is rhinovirus B14. As to the kind of experiment: Antiviral activity against Human rhinovirus serotype 14 infected in human HeLa cells assessed as reduction in virus-induced cytopathic effect after 24 to 36 hrs by MTT assay. The series is classed as functional, organism-based. The settings on record: Rhinovirus B. Summed up:
(§1)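 HeLa (Ohio) monolayers in DMEM with 1% nonessential amino acids and 10% fetal calf serum, infected at MOI 1, then given serial compound dilutions. Incubation 24−36 h at 33 °C, 3% CO2, until control CPE was almost total. Multicycle CPE reduction read by MTT. EC50 (50% CPE inhibition) taken from dose−response curves by linear regression. Pleconaril served as reference.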

A short description of series [1]: Cytotoxicity against human HeLa cells assessed as decrease in cell viability after 72 hrs by MTT assay. The series is classed as cell-based. Summed up:
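HeLa monolayers exposed to a range of compound concentrations at 37 °C, 5% CO2. Morphology (rounding, shrinking, detachment) checked by light microscopy at 24, 48 and 72 h. Viability measured by MTT colorimetry. CC50 is the concentration that lowered control absorbance by 50%.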
A general note: Tetrazolium dyes change colour on reduction, which living cells bring about.

The next series concerns rhinovirus A39. As to the kind of experiment: Antiviral activity against Human rhinovirus serotype 39 infected in human HeLa cells assessed as reduction in virus-induced cytopathic effect after 24 to 36 hrs by MTT assay. The series is classed as functional, organism-based. As to conditions: Rhinovirus A. Summed up: as §1
The nature of series [2]: Selectivity index, ratio of CC50 for human HeLa cells to EC50 for Human rhinovirus serotype 39 infected in human HeLa cells. As to conditions: read-out: Ratio CC50/EC50. The class given is toxicity, cell-based. Summed up:
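Selectivity index computed as CC50 (MTT, uninfected HeLa) divided by EC50 (MTT, HRV39 CPE reduction in HeLa at MOI 1, 24−36 h at 33 °C).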

Series [3] has as its target T1, VP1 capsid protein (Human rhinovirus sp.) (UniProt Q7T664).
T1 sequence (whole entry): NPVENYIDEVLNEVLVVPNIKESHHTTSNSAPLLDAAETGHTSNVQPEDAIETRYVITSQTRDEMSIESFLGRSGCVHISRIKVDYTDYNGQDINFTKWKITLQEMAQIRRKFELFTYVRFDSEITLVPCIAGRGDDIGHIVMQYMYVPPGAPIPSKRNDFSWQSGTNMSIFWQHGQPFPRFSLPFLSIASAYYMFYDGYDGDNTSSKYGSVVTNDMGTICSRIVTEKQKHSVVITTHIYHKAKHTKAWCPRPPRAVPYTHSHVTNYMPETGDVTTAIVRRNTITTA
Put plainly: Inhibition of Human rhinovirus serotype 39 capsid infected in human HeLa cells assessed as reduction in virus-induced cytopathic effect at 5 ug/ml treated 3 hrs post viral infection measured after 24 to 36 hrs relative to control. The class given is cell-based. The settings on record: rhinovirus A39. Summed up:
(§2)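 HeLa (Ohio strain) monolayers in 24-well plates (DMEM, 10% fetal calf serum) infected with ATCC HRV39 (working stock prepared as cell lysate). Compound at 5 μg/mL added before (−1 h), at (0 h) or after infection. Cells incubated in CO2 atmosphere for 24–36 h, then washed twice with HBSS. Virus yield inhibition (%) determined by virus-cell-based CPE reduction assay in HeLa cells. Pirodavir (5 μg/mL) served as positive control.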

In series [4] the target is T1, VP1 capsid protein (Human rhinovirus sp.). Put plainly: Inhibition of Human rhinovirus serotype 39 capsid infected in human HeLa cells assessed as reduction in virus-induced cytopathic effect at 5 ug/ml treated 1 hr prior to viral infection measured 24 to 36 hrs post viral infection relative to control. The series is classed as cell-based. As to conditions: rhinovirus A39. Summed up: as §2
Background: Cytopathic effects are the visible damage that an infection or toxin causes in cultured cells.

Series [5] has the same target. As to the kind of experiment: Inhibition of Human rhinovirus serotype 39 capsid infected in human HeLa cells assessed as reduction in virus-induced cytopathic effect at 5 ug/ml treated 2 hrs post viral infection measured after 24 to 36 hrs relative to control. The class given is cell-based. As to conditions: rhinovirus A39. Summed up: as §2
For series [6] the target is unchanged. As to the kind of experiment: Inhibition of Human rhinovirus serotype 39 capsid infected in human HeLa cells assessed as reduction in virus-induced cytopathic effect at 5 ug/ml treated 1 hr post viral infection measured after 24 to 36 hrs relative to control. The series is classed as cell-based. As to conditions: rhinovirus A39. Summed up:
as §2

For series [7] the target is unchanged. Put plainly: Inhibition of Human rhinovirus serotype 39 capsid infected in human HeLa cells assessed as reduction in virus-induced cytopathic effect at 5 ug/ml treated with virus inoculum measured after 24 to 36 hrs relative to control. As to conditions: rhinovirus A39. The series is classed as cell-based. Summed up:
as §2

The record followed here is ChEMBL document CHEMBL4130511, “Phenylpropenoids from Bupleurum fruticosum as Anti-Human Rhinovirus Species A Selective Capsid Binders” (J Nat Prod, 2017).

Broadly, the EC50 is the concentration giving half of the maximal effect. Broadly, the CC50 is the concentration at which the toxic effect on the cells reaches its halfway point. By inhibition is commonly meant the share of the control response that was lost under treatment.

The structures appear in SMILES notation. The source made the active and inactive calls. The rule behind the calls is not given here.

For the compound `C/C=C(/C)C(=O)OC/C=C/c1ccc(OC)c(OC)c1`, the EC50 in the series with rhinovirus B14 and with rhinovirus A39 was more than 453 µM throughout. Further, in series [1], the CC50 at 72 h stood at 453 µM.
As to `COc1ccc(/C=C/CO)cc1OC`, the EC50 in the series with rhinovirus B14 and with rhinovirus A39 was more than 160 µM throughout. Moreover, the CC50 at 72 h in [1] was 160 µM.
Regarding `C=C[C@H](O)C#CC#CC/C=C\CCCCCCCCO`, the figures for the EC50 in the series on rhinovirus B14 and in the series with rhinovirus A39 were more than 14.6 µM and 1.8 µM, respectively. Besides, the CC50 at 72 h in [1] was found to be 14.6 µM. For the same compound, in series [2], the selectivity ratio is 8.1.
Turning to `C/C=C(/C)C(=O)OC/C(=C/C)C(=O)OC/C=C/c1ccc(OC)c(OC)c1`, the inhibition in series [3] amounted to 50%; in series [4] it was 100%; in series [5] it was 65%; in series [6], 78%; in series [7], 90%. Also, the EC50 with rhinovirus B14 was more than 20.3 µM; in the series with rhinovirus A39, 2.4 µM. The CC50 at 72 h in series [1] came out at 20.3 µM. Besides, in series [2], the selectivity ratio was 8.4.
Consider `CCOC(=O)c1ccc(OCCC2CCN(c3ccc(C)nn3)CC2)cc1`, for which the inhibition entry in series [7] is “Active”.
Consider `CC(C)CC(=O)OC/C=C/c1ccccc1`, for which the EC50 in the series on rhinovirus B14 and in the series with rhinovirus A39 was more than 142 µM throughout. Moreover, in series [1], the CC50 at 72 h came to 142 µM.
`Cc1cc(CCCOc2c(C)cc(-c3noc(C(F)(F)F)n3)cc2C)on1` [PLECONARIL]: the EC50 stood at 0.3 µM in the series with rhinovirus B14 and 0.1 µM with rhinovirus A39. For the same compound, the CC50 at 72 h in series [1] was determined as 131 µM.
The like results for `C=CC(O)C#CC#C/C=C/C(O)CCCCCCCCO` (configuration not stated) were, in that order, more than 107 µM, more than 107 µM and 107 µM.
As to `C/C=C(/C)C(=O)OC/C(=C/C)C(=O)OC/C=C/c1ccc(OC)cc1`, the EC50 in the series on rhinovirus B14 and with rhinovirus A39 was more than 36.3 µM each time. The CC50 at 72 h in series [1] was 36.3 µM.
Regarding `COc1ccc(/C=C/CO)cc1`, the EC50 in the series with rhinovirus B14 and in the series with rhinovirus A39 was more than 189 µM in each case. For the same compound, the CC50 at 72 h in series [1] came out at 189 µM.
Turning to `C/C=C(/C)C(=O)OC/C=C/c1ccc(OC)cc1`, the EC50 in the series with rhinovirus B14 is more than 248 µM; in the series with rhinovirus A39 it was 30.9 µM. Moreover, the CC50 at 72 h in series [1] turned out to be 248 µM. Besides, the selectivity ratio in series [2] stood at 8.
Regarding `CC(C)[C@@H]1CCC(C=O)=C[C@H]1O`, the EC50 with rhinovirus B14 and in the series with rhinovirus A39 was more than 47.6 µM throughout. In addition, the half-maximal cytotoxic concentration (CC50) at 72 h in series [1] amounted to 47.6 µM.
